Assays:
Details in all cases: in vivo
Muscle tissue [1] = assay: Biodistribution in muscle of Wistar rat bearing glioma35 rat tumor at 150-180 uCi after 40 mins; assay type: ADME, organism-based
Summary of the method: (§1)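 Male Wistar rats (150–200 g) received 150–180 μCi ([…]) [18F]FET in 0.3 mL isotonic solution via the jugular vein. They were killed at 40 min. Organs were dissected, blotted of blood, weighed and gamma-counted, and values are given as %ID/g, with five rats per time point. Glioma35 homografts grew for 14 days after subcutaneous or intramuscular injection into the right hind limb. Abscesses were raised by turpentine oil (10 μL) into the right hind-limb muscle 24 h before the experiment.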

Heart [2] = assay: Biodistribution in heart of Wistar rat bearing glioma35 rat tumor at 150-180 uCi after 40 mins; assay type: ADME, organism-based; summary of the method: as §1
Brain [3] = assay: Biodistribution in brain of Wistar rat bearing glioma35 rat tumor at 150-180 uCi after 40 mins; assay type: ADME, organism-based; summary of the method: as §1
Brain [4] = assay: Biodistribution in brain of Wistar rat bearing turpentine-induced aseptic abscess at 150-180 uCi after 40 mins; assay type: ADME, organism-based; summary of the method: as §1
[5] = Biodistribution in urinary bladder of Wistar rat bearing glioma35 rat tumor at 150-180 uCi after 40 mins; assay type: ADME, organism-based; summary of the method: as §1
Liver [6] = assay: Biodistribution in liver of Wistar rat bearing turpentine-induced aseptic abscess at 150-180 uCi after 40 mins; assay type: ADME, organism-based; summary of the method: as §1
Blood [7] = assay: Biodistribution in blood of Wistar rat bearing turpentine-induced aseptic abscess at 150-180 uCi after 40 mins; assay type: ADME, organism-based; summary of the method: as §1
[8] = Biodistribution in urinary bladder of Wistar rat bearing turpentine-induced aseptic abscess at 150-180 uCi after 40 mins; assay type: ADME, organism-based; summary of the method: as §1
Muscle tissue [9] = assay: Biodistribution in muscle of Wistar rat bearing turpentine-induced aseptic abscess at 150-180 uCi after 40 mins; assay type: ADME, organism-based; summary of the method: as §1
Kidney [10] = assay: Biodistribution in kidney of Wistar rat bearing turpentine-induced aseptic abscess at 150-180 uCi after 40 mins; assay type: ADME, organism-based; summary of the method: as §1
Blood [11] = assay: Biodistribution in blood of Wistar rat bearing glioma35 rat tumor at 150-180 uCi after 40 mins; assay type: ADME, organism-based; summary of the method: as §1
[12] = Biodistribution in abscess of Wistar rat bearing turpentine-induced aseptic abscess at 150-180 uCi after 40 mins; assay type: ADME, organism-based; summary of the method: as §1
Kidney [13] = assay: Biodistribution in kidney of Wistar rat bearing glioma35 rat tumor at 150-180 uCi after 40 mins; assay type: ADME, organism-based; summary of the method: as §1
Liver [14] = assay: Biodistribution in liver of Wistar rat bearing glioma35 rat tumor at 150-180 uCi after 40 mins; assay type: ADME, organism-based; summary of the method: as §1
Heart [15] = assay: Biodistribution in heart of Wistar rat bearing turpentine-induced aseptic abscess at 150-180 uCi after 40 mins; assay type: ADME, organism-based; summary of the method: as §1
[16] = Biodistribution in tumor of Wistar rat bearing glioma35 rat tumor at 150-180 uCi after 40 mins; assay type: ADME, organism-based, Neoplasm; summary of the method: as §1

Drug uptake (Muscle tissue [1]): 0.84 % ID/g
Drug uptake (Heart [2]): 0.98 % ID/g
Drug uptake (Brain [3]): 0.54 % ID/g
Drug uptake (Brain [4]): 1 % ID/g
Drug uptake [5]: 2.51 % ID/g
Drug uptake (Liver [6]): 1.24 % ID/g
Drug uptake (Blood [7]): 1.45 % ID/g
Drug uptake [8]: 3.94 % ID/g
Drug uptake (Muscle tissue [9]): 1.32 % ID/g
Drug uptake (Kidney [10]): 1.58 % ID/g
Drug uptake (Blood [11]): 1.24 % ID/g
Drug uptake [12]: 1.75 % ID/g
Drug uptake (Kidney [13]): 0.86 % ID/g
Drug uptake (Liver [14]): 1.03 % ID/g
Drug uptake (Heart [15]): 1.47 % ID/g
Drug uptake [16]: 2.53 % ID/g
Compound: N[C@@H](Cc1ccc(OCC[18F])cc1)C(=O)O [FLORETYROSINE F18]

Source: ChEMBL document CHEMBL1157192, “No carrier added synthesis of O-(2'-[18F]fluoroethyl)-L-tyrosine via a novel type of chiral enantiomerically pure precursor, NiII complex of a (S)-tyrosine Schiff base” (Bioorg Med Chem, 2008)
